For assay [1], the target named is T1, Tyrosine-protein phosphatase non-receptor type 1 (Homo sapiens) (UniProt P18031).
T1 sequence (whole entry): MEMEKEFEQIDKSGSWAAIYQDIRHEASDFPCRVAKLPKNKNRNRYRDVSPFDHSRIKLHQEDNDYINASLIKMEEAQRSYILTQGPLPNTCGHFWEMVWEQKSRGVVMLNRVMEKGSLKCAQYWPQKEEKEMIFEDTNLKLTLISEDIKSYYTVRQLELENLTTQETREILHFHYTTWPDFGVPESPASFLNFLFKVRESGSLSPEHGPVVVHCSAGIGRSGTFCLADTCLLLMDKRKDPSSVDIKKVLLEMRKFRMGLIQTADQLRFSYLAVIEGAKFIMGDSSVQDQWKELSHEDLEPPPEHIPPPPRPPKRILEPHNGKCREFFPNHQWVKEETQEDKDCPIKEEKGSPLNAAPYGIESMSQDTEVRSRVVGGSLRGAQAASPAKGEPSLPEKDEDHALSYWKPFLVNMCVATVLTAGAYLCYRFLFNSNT
Put plainly: Inhibitory activity against recombinant human PTP1B at 10 uM.

In assay [2] the target is T2, Tyrosine-protein phosphatase non-receptor type 1 (Homo sapiens, UniProt P18031).
T2 sequence (P18031 whole entry): T1 sequence (whole entry)
Put plainly: Inhibitory activity against recombinant human PTP1B. An outline of the steps:
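Recombinant human PTP-1B (0.1 μg) incubated with 20 μM fluorescein diphosphate and compound in 30 mM Tris, 75 mM NaCl, 0.67 mM EDTA, 1 mM DTT, pH 8.0, for 1 h at room temperature. Product fluorescein monophosphate read by fluorescence (ex 485 nm, em 538 nm). IC50 reported.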

For assay [3], the target named is T3, Receptor-type tyrosine-protein phosphatase C (Homo sapiens, UniProt P08575).
T3 sequence (P08575 whole entry): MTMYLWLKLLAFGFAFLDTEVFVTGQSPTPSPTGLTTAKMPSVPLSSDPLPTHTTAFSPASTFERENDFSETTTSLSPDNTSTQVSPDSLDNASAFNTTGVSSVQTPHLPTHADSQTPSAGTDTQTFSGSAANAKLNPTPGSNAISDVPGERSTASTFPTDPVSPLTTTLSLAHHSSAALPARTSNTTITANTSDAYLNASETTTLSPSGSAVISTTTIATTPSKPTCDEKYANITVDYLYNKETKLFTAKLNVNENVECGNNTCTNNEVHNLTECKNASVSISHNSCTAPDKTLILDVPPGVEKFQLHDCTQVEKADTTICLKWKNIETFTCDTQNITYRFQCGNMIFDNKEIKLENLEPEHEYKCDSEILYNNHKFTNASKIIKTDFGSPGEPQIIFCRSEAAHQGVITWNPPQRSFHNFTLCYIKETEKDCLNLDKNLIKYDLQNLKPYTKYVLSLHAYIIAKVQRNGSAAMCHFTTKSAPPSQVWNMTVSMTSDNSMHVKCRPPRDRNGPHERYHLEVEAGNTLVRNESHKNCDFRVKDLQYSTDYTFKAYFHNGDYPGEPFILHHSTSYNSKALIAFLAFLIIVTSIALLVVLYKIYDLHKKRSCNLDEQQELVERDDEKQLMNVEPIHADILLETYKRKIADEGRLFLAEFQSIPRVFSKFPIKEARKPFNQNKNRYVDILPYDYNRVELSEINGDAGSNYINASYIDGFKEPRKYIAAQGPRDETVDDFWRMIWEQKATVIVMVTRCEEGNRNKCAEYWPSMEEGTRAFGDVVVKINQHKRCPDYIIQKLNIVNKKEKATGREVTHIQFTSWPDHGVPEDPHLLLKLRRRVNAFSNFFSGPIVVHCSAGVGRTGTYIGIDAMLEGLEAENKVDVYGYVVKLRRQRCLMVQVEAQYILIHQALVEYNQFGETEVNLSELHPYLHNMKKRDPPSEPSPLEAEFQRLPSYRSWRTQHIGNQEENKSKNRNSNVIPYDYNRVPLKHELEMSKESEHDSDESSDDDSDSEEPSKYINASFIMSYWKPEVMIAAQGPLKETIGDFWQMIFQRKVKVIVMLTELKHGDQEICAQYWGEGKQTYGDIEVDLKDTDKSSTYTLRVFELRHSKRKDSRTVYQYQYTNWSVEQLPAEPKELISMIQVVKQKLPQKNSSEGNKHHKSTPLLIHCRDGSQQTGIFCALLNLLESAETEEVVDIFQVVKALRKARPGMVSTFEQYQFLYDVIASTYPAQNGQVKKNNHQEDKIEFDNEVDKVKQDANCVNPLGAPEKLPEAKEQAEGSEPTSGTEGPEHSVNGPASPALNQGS
Put plainly: Inhibitory activity against CD45 phosphatase. An outline of the steps: (§1)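 Selectivity panel of nine phosphatases, each assayed with fluorescein diphosphate at the same concentration as in the PTP-1B assay (20 μM). IC50 values (μM) reported.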

The target of assay [4] is T4, M-phase inducer phosphatase 3 (Homo sapiens, UniProt P30307).
T4 sequence (P30307 whole entry): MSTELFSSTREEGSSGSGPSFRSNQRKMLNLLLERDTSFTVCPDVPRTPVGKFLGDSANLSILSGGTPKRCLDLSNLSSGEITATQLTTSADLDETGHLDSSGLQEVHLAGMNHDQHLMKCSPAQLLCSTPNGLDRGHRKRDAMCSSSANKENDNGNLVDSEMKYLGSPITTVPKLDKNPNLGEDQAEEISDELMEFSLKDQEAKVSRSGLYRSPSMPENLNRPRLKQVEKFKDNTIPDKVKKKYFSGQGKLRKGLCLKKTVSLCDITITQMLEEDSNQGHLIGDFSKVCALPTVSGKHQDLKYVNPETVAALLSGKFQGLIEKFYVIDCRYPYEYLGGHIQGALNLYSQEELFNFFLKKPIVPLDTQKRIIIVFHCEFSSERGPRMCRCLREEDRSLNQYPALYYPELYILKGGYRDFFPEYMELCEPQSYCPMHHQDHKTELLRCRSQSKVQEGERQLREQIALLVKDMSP
The assay is described as follows: Inhibitory activity against cdc25C phosphatase. The procedure, abridged: as §1

Assay [5] addresses T5, M-phase inducer phosphatase 1 (Homo sapiens, UniProt P30304).
T5 sequence (P30304 whole entry): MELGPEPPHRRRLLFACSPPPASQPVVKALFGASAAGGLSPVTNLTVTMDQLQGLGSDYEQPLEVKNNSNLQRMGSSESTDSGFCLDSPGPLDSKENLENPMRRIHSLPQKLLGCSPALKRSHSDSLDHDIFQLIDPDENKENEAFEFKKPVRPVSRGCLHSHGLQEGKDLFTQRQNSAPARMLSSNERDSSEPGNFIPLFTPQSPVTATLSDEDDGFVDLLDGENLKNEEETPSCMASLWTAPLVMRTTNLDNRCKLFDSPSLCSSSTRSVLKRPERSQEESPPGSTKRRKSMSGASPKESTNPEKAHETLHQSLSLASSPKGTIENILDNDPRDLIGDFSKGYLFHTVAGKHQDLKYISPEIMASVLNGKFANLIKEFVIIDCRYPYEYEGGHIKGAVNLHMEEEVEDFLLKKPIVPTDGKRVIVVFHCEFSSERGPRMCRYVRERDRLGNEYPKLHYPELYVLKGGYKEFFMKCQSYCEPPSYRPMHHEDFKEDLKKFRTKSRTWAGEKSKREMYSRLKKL
Put plainly: Inhibitory activity against cdc25A phosphatase. An outline of the steps: as §1

Some results are limits rather than exact numbers.

Take `CCCCCCCCCCCCCCc1ccc(C(=O)c2ccc3c(-c4ccc(OCC(=O)O)cc4)nocc2-3)cc1`: the inhibition in assay [1] was determined as 101%. Moreover, the IC50 in assay [2] is 140 nM; in assay [3] it was 150 nM; in assay [4], 2270 nM; in assay [5] it was 1330 nM.

Take `COc1ccc(C(=O)c2ccc3c(-c4ccc(OCC(=O)O)cc4)nocc2-3)cc1`: the inhibition in assay [1] came out at 81.5%. For the same compound, the IC50 in assay [2] came to 800 nM; in assay [3] it was 28800 nM; in assay [4], 61700 nM; in assay [5], 73300 nM.

As for `NCc1ccc(C(=O)c2ccc3c(-c4ccc(OCC(=O)O)cc4)nocc2-3)cc1`, the inhibition in assay [1] turned out to be 97.2%. The IC50 in assay [2] is 2160 nM; in assay [3], 1230 nM; in assay [4] it was greater than 10000 nM; in assay [5], 10000 nM.

Usually inhibition stands for the drop in the measured response relative to a control, in per cent. What is called IC50 is the concentration at which inhibition is half-maximal.

Source of the values: ChEMBL document CHEMBL1149392, “PTP-1B inhibitors: cyclopenta[d][1,2]-oxazine derivatives” (Bioorg Med Chem Lett, 2006).
